In the library only some 2.2% were active in any assay of this set; here they are far more common.
PvdQ inh: blocks Pseudomonas aeruginosa PvdQ acylase activity | AID 488965 | 0.063% of 340,000 active | inhibition, % at 10 µM | purified PvdQ acylase, fluorescence plate reader; in the data active = inhibition above about 30%, passing the limit was not always enough; inconclusive = no clear call, values can overlap the other calls;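 also: 0% = vehicle neutral wells and 100% = reference inhibitor wells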
FN deposit inh: fibronectin deposition inhibition; 0.086% of 350,000 active; AH1F fibroblasts, Alexa488-fibronectin deposition fluorescence, overnight; inhibition, % at 12.6 µM;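 active = mean inhibition across replicates of 30% or more, regardless of how many single replicates reach that level; inconclusive = mean under 30% yet at least half of replicates reach 30%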;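 also: positive control wells lacked labelled fibronectin entirely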
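material = AH1F fibroblast monolayer depositing Alexa488-labelled fibronectin into matrix | amount = 10000 AH1F cells/well | buffer or medium = DMEM plus 2% serum, read in PBS | incubation = 1 h cell adhesion before compound, then overnight fibronectin incubation | detection = fluorescence at 485 nm excitation, 525 nm emission | evaluation = percent inhibition as loss of matrix-bound fibronectin fluorescence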
PDI turbidity: inhibitors of human protein disulfide isomerase; P07237; PDI insulin aggregation turbidity, A650, 90 min; inhibition, % at 10 µM; 0.052% of 350,000 active;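 active = mean inhibition across replicates of 30% or more, whatever share of single replicates reach that level; inconclusive = mean inhibition below 30% while every single replicate reaches 30%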
Ecoli rRNA inh: selective bacterial rRNA inhibition in E. coli; E. coli WT GFP vs humanized-ribosome RFP mutants, fluorescence, 24 h; stronger effect = lower value; DMSO median 0, no signal -100; GFP signal change (wild-type ribosome), % (test concentration not listed); 1.6% of 350,000 active; AID 720706;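 active = significant combined selectivity score with lowered wild-type GFP, culture density cut under 30%, mutant RFP and density less affected; inactive = any of these conditions unmet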
ERp5 inh: blocks human ERp5 reductase activity on insulin; ERp5 insulin aggregation, absorbance 650 nm, 90 min; inhibition, % at 9.99 µM; 0.05% of 350,000 active;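 active = mean replicate inhibition above about 25%, with every replicate also reaching it, limit read from the data, passing the limit was not always enough; inconclusive = only one of those two criteria met; inactive = neither criterion met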
Target sequence (Q15084 whole entry, looked up): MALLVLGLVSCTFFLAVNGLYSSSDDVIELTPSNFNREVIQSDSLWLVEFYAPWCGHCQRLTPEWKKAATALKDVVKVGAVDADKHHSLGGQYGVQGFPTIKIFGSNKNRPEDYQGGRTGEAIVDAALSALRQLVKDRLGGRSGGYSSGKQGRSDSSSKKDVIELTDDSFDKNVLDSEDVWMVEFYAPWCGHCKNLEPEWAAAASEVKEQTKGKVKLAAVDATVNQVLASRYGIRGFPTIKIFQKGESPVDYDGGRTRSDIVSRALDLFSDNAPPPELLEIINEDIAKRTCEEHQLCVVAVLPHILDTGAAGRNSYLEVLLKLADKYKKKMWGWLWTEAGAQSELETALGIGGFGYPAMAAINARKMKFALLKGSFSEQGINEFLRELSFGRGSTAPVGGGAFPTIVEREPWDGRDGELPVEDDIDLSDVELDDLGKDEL
HIV Env fusion: blocks HIV Env-driven cell-cell fusion | inhibition, % at 12.3 µM | HeLa-JRFL Env/CEM21 cell fusion, luciferase | 1.1% of 360,000 active;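 active = mean replicate inhibition score of at least 50 and every replicate individually at or above 50; inconclusive = only one of the two criteria met; inactive = mean below 50 and not all replicates reaching 50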;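 also: 0% = plate neutral controls and 100% = maraviroc near 300 nM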
AID977621: growth inhibition of wild-type GFP E. coli, dose response, H69 mutant RFP, cherry-pick; shares compounds with Ecoli rRNA inh; E. coli wild-type GFP strain growth, fluorescence, 24 h; activity change, negative = inhibition at 50 µM; 1,900 tested, under 10 active; AID 977621;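 active = Wild-type ribosome reporter drop at least double the humanized mutant ribosome reporter drop, growth loss under a set limit; inconclusive = no clear call, values can overlap the other calls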;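 also: wild-type GFP and H69 mutant RFP strains grown together 50/50 in each well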
AID977628: E. coli growth inhibition, wild-type GFP versus h24 humanized RFP strain, dose response, h24 mutant RFP vs wild-type GFP, cherry-pick | shares compounds with Ecoli rRNA inh | E. coli WT GFP strain growth, fluorescence, 24 h | activity change, negative = inhibition at 50 µM | 1,900 tested, under 10 active | AID 977628;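 active = compound lowering the normal-ribosome reporter at least twice as much as the humanized-ribosome reporter, growth loss under a set limit; inconclusive = no clear call, values can overlap the other calls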;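 also: wild-type GFP and h24 humanized RFP strains co-cultured 1 to 1 per well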
Active calls of the source: *; ? = inconclusive; / = no result shown; [ ] = remark or other dose.

SMILES	PvdQ inh	FN deposit inh	PDI turbidity	Ecoli rRNA inh	ERp5 inh	HIV Env fusion	AID977621	AID977628
COCc1cc(/C=N\NC(=O)COc2ccc(Cl)cc2)ccc1OC	-6	2	-7	/	/	-7	/	/
COc1ccc(S(=O)(=O)N(C)C)cc1NC(=O)c1ccc2c(c1)NC(=O)C(C)S2 (stereo unspecified)	-6	-4	-1	-21*	3	/	-0.9	/
O=C(COc1ccccc1)Nc1cc(C(F)(F)F)ccc1N1CCCC1	-17	/	4	/	/	/	/	/
Cc1ccc(NC(=O)c2cc(C)n(-c3ccccc3)c2C)cc1	-7	3	-1	-18	-10	-202	/	/
CCC(=O)N1[C@H](CO)[C@@H]2c3ccccc3N(C(=O)Nc3ccc(Cl)cc3)C[C@@H]21	/	1	/	-22*	-2	/	-13	/
O=C(Nc1nc(-c2ccc3ccccc3c2)cs1)C1CCN(S(=O)(=O)c2cccs2)CC1	-1	3	7	-15*	1	21	-3.7	-1.9
O=C(Nc1ccccc1)NN(C(=O)CCl)c1ccccc1	-6	8	15	4	6	39	/	/
O=C(C[C@H]1C=C[C@H](NC(=O)CN2CCOCC2)[C@H](CO)O1)NCc1cccc(F)c1	/	-4	/	-2	-3	1[16.7 µM]	/	/
O=C(Nc1ccc(Cl)cn1)c1cc2c(s1)-c1ccccc1OC2	-19	-2	0	-22*	3	-31	-7.2	?
O=[N+]([O-])c1ccc2nc(-c3ccccc3[N+](=O)[O-])[nH]c2c1	-23	2	-8	-28*	4	-6	/	-12
Cc1c(NC(=O)c2cccc(NC(=O)COc3ccccc3)c2)c(=O)n(-c2ccccc2)n1C	1	12	-5	0	3	1	/	/
CCc1ccccc1Nc1ncnc2ccccc12	-11	6	6	-17	3	-2	/	/
N#Cc1ccc(OCC(=O)NNC(=O)C2CCCCC2)cc1	2	4	0	21	1	1	/	/
O=S(=O)(N[C@@H]1CC[C@H](CCn2cc(-c3ccccn3)nn2)O[C@@H]1CO)c1cccc(F)c1	/	2	/	-3	-1	2[16.7 µM]	/	/
NS(=O)(=O)c1cc(C(=O)OCC(=O)Nc2ccccc2[N+](=O)[O-])ccc1Cl	1	3	3	-20*	-6	3	/	-11
O=C(C[C@H]1CC[C@H]2[C@@H](COC[C@@H](O)CN2C(=O)Nc2ccc(Cl)cc2)O1)N1CCCCC1	/	-13	/	-18*	-10	/	/	?
O=C(COC(=O)C1CC1)Nc1nc(-c2ccc(F)c(F)c2)cs1	3	8	10	-24*	1	-26	-6.5	/
CCOC(=O)c1ccc(NC(=O)COc2ccc(CNCCO)cc2OCC)cc1	4	5	7	-24*	-13	13	-11	-4.7
CCN1CCN(CC(=O)N2N=C(c3cccs3)CC2c2ccc(OC)c(OC)c2)C(=O)C1=O (stereo unspecified)	-10	-4	2	0	4	-6	/	/
Cc1ccc(NC(=S)NC2CCCC2)cc1C	-4	7	7	/	/	-14	/	/
CN(C)S(=O)(=O)N1CCN(c2ccccc2Cl)CC1	9	/	3	-21*	1	/	-0.038	-7.4
CN(Cc1ccc(F)cc1)Cc1nc(CCc2ccccc2)no1	10	0	-5	-19*	-3	14	/	?
COCC(=O)N1CC2(CN(Cc3nccs3)C2)c2c(n(C)c3cc(OC)ccc23)[C@@H]1CO	/	/	/	0	/	/	/	/

Screens from PubChem.
